Laboratory results published in ChEMBL document CHEMBL1149300, “Novel retinoic acid metabolism blocking agents endowed with multiple biological activities are efficient growth inhibitors of human breast and prostate cancer cells in vitro and a human breast tumor xenograft in nude mice” (J Med Chem, 2004).

What was measured:
Cytochrome P450 26A1 [1] = molecular target: T1, Cytochrome P450 26A1 (Homo sapiens, UniProt O43174); experiment: Inhibition of ATRA-induced CYP26 in human T47D cells assessed as ATRA metabolism using [11.12-3H]-ATRA; format: functional, cell-based
T1 sequence (O43174 whole entry): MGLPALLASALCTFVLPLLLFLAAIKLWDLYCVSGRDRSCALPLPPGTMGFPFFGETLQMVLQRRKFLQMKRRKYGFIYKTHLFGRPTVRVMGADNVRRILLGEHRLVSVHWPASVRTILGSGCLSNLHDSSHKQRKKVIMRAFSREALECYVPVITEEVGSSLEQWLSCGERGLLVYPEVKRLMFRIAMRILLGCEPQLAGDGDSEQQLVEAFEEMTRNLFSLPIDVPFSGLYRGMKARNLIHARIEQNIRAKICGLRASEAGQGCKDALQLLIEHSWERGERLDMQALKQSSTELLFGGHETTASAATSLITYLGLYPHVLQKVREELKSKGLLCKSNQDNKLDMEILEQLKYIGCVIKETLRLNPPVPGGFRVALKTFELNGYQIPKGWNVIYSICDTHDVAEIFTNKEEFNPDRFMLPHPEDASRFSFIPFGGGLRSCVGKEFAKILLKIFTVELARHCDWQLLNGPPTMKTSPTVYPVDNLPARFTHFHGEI
Summary of the method: (§1)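 MCF-7 or T47D cells (1 × 10^6 per well) induced with 1 µM ATRA for 12-15 h, washed, then given inhibitor (0.0001-10 µM, ethanol stock) plus 0.001 µM [11,12-3H]-ATRA for 5 h. Media and cells extracted with ethyl acetate; metabolites measured by reverse-phase HPLC with radiometric detection; IC50 from dose-response curves.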

Cytochrome P450 26A1 [2] = molecular target: T1, Cytochrome P450 26A1; experiment: Inhibition of ATRA-induced CYP26 in human T47D cell microsome assessed as ATRA metabolism using [11.12-3H]-ATRA; format: functional, microsomes
Summary of the method: (§2)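 Microsomes from male Syrian golden hamster liver, or from T47D cells pretreated with 1 µM ATRA. Incubation in 0.1 M phosphate buffer pH 7.4 with NADPH, MgCl2 and BSA, inhibitor in DMSO; 3 min preincubation at 37 °C, then [11,12-3H]-ATRA for 30 min at 37 °C under oxygen. Ethyl acetate extraction, reverse-phase HPLC with radiometric detection; percent polar metabolites; IC50 from dose-response curves.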

[3] = Inhibition of ATRA hydroxylase in Syrian golden hamster liver microsome assessed ATRA metabolism using [11.12-3H]-ATRA; format: microsomes, Mesocricetus auratus; summary of the method: as §2
MDA-MB-231 = experiment: Growth inhibition of human MDA-MB-231 cells after 6 days by MTT assay; format: functional, cell-based; conditions: MDA-MB-231, 144 h
[4] = molecular target: T2, Retinoic acid receptor alpha (Homo sapiens, UniProt P10276); experiment: Displacement of [11,12-3H]ARTA from RARalpha
T2 sequence (P10276 whole entry): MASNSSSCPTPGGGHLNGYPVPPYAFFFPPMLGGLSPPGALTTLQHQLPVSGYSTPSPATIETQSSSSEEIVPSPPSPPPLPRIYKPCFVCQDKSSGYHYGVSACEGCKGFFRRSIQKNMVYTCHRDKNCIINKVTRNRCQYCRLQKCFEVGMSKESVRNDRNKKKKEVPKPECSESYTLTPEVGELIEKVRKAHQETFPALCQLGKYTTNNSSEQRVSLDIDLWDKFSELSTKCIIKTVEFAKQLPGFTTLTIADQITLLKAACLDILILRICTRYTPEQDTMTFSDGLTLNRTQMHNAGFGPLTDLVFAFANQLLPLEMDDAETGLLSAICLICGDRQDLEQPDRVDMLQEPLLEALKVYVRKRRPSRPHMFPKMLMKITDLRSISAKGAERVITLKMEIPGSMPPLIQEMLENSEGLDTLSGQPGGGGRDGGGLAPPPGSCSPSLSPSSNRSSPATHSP
Summary of the method: (§3)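 Recombinant S-Tag RARα, RARβ or RARγ fusion protein extracts (10-30 µg/mL total protein) in HEPES pH 7.9 binding buffer. Incubated with 1 nM [3H]all-trans-RA and 0-500 nM test compound for 3 h at 27 °C.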

[5] = molecular target: T3, Retinoic acid receptor beta (Homo sapiens, UniProt P10826); experiment: Displacement of [11,12-3H]ARTA from RARbeta; summary of the method: as §3
T3 sequence (P10826 whole entry): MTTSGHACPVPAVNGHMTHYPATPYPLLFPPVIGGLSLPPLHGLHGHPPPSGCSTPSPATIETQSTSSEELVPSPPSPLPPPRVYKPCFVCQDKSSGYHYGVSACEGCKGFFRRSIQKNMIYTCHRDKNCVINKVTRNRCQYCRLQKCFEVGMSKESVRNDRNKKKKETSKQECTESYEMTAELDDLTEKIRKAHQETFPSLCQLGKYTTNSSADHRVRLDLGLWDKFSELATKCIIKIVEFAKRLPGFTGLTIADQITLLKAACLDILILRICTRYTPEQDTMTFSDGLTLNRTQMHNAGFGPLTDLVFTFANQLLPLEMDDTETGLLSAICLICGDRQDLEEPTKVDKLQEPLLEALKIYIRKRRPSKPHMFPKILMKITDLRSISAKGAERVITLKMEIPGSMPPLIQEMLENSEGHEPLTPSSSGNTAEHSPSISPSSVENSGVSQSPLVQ

[6] = Displacement of [11,12-3H]ARTA from RARgamma; set-up: species or system Homo sapiens
Summary of the method: as §3, with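 “°C. Nonspecific binding measured with a 200-fold excess of unlabeled RA; IC50 from dose-response curves, at least two experiments.” for “°C.”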

Cytochrome P450 26A1 [7] = molecular target: T1, Cytochrome P450 26A1; experiment: Inhibition of ATRA-induced CYP26 in human MCF7 cells assessed ATRA as metabolism using [11.12-3H]-ATRA; format: functional, cell-based; summary of the method: as §1
MCF7 = experiment: Growth inhibition of human MCF7 cells after 6 days by MTT assay; format: functional, cell-based; conditions: MCF7, 144 h
Summary of the method: (§4)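 MCF-7 (IMEM, 5% FBS) or T47D (RPMI 1640, 10% FBS) cells, 1 × 10^4 per well, adhered ~18 h, then exposed to 0.0001-10 µM drug (ethanol) for 6 days with media and drug renewed on day 4. MTT for 2 h, formazan dissolved in DMSO, A540. Triplicate wells, 2-3 experiments; IC50 by nonlinear regression.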

T47D = experiment: Growth inhibition of human T47D cells after 6 days by MTT assay; format: functional, cell-based; conditions: 144 h; summary of the method: as §4
LNCaP = experiment: Growth inhibition of human LNCaP cells after 6 days by MTT assay; format: functional, cell-based; conditions: 144 h
Summary of the method: (§5)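 LNCaP cells (1 × 10^4) on poly-L-lysine-coated wells, attached 36 h; PC-3 cells (1 × 10^4), uncoated, attached 24 h; both in RPMI 1640. Treated with a concentration range of drug for 6 days, medium changed every 3 days. MTT read-out at 540 nm; IC50 by nonlinear regression from at least two experiments.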

PC-3 = experiment: Growth inhibition of human PC3 cells after 6 days by MTT assay; format: functional, cell-based; conditions: PC-3, 144 h; summary of the method: as §5

Row | SMILES | IC50 [3] | IC50 (MDA-MB-231) | IC50 [4] | IC50 [5] | IC50 [6] | Ki [3] | other results
1 | COC(=O)/C=C(C)/C=C/C=C(C)/C=C/C1=C(C)[C@H](n2ccnc2)CCC1(C)C (stereo in doubt; (-)-5) |  |  |  |  |  |  | IC50 (Cytochrome P450 26A1 [1]; t47d): 6000 nM; IC50 (Cytochrome P450 26A1 [2]): 680 nM
2 | CC1=C(/C=C/C(C)=C/C=C/C(C)=C/C(=O)n2ccnc2)C(C)(C)CCC1 | 61.2 nM | 7000 nM | > 1000 nM | 500 nM | 500 nM |  | 
3 | CC1=C(/C=C/C(C)=C/C=C/C(C)=C/C(=O)O)C(C)(C)CCC1n1cnnc1 (racemic) | 46.7 nM |  | 410 nM | 250 nM | 300 nM |  | 
4 | CC(=O)N1CCN(c2ccc(OCC3COC(Cn4ccnc4)(c4ccc(Cl)cc4Cl)O3)cc2)CC1 (stereo not drawn) [KETOCONAZOLE] | 34000 nM |  |  |  |  |  | 
5 | CC1=C(/C=C/C(C)=C/C=C/C(C)=C/C(=O)O)C(C)(C)CCC1n1cncn1 (racemic) | 5.84 nM |  | > 1000 nM | 1000 nM | 700 nM |  | 
6 | CC1=C(/C=C/C(C)=C/C=C/C(C)=C/C(=O)n2cncn2)C(C)(C)CCC1 | 51.7 nM |  | 20 nM | 90 nM | 80 nM |  | 
7 | CC1=C(/C=C/C(C)=C/C=C/C(C)=C\C(=O)n2ccnc2)C(C)(C)CCC1n1ccnc1 (racemic) | 57.5 nM |  |  |  |  |  | 
8 | CC1=C(/C=C/C(C)=C/C=C/C(C)=C/C(=O)Nc2ccc(O)cc2)C(C)(C)CCC1n1ccnc1 (racemic) | 43.7 nM | 6300 nM |  |  |  | 0.35 nM | IC50 (Cytochrome P450 26A1 [7]): 56 nM; IC50 (Cytochrome P450 26A1 [1]): 24 nM; IC50 (MCF7): 610 nM; IC50 (T47D): 570 nM; IC50 (LNCaP): 9000 nM; IC50 (PC-3): 1500 nM
9 | COC(=O)/C=C(C)/C=C/C=C(C)/C=C/C1=C(C)C(n2ccnc2)CCC1(C)C (racemic) | 0.009 nM | 7500 nM |  |  |  | 46 nM | IC50 (Cytochrome P450 26A1 [7]): 200 nM; IC50 (Cytochrome P450 26A1 [1]): 215 nM; IC50 (Cytochrome P450 26A1 [2]): 40 nM
10 | CC1=C(/C=C/C(C)=C/C=C/C(C)=C\C(=O)Nc2ccc(O)cc2)C(C)(C)CCC1n1ccnc1 (racemic) | 76.7 nM |  |  |  |  | 0.78 nM | 
